In ChEMBL document CHEMBL1125007 (J Med Chem, 1990):

Legend:
UV4 (Cricetulus griseus) = test: Relative cytotoxic potency given as Hypersensitivity ratio of (IC50 for AA8 cell line) to (IC50 for UV4 cell line)
[1] = Relative lipophilicity; format: physicochemical; details: octanol/water
Outline: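 Relative lipophilicity of the side-chain fragment -NH(CH2)nX-, calculated from substituent fragment values.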

CHO-AA8 = test: Cytotoxicity against AA8 cell line; format: functional, cell-based; details: Cricetulus griseus
Outline: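 AA8 Chinese hamster ovary cells kept in log phase in Alpha MEM with 10% fetal calf serum. Drug was applied in 96-well microcultures for 18 h, then removed by three washes with fresh medium. Cells grew a further 72 h before cell density was read by methylene blue staining. IC50 is the nominal concentration cutting density to 50% of controls, with eight controls per plate.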

P388 [2] = test: Increase in life span of the drug treated animals against P388 leukemia when treated at a optimal dose of 8.9 mg/kg; format: functional; details: Mus musculus
Outline: (§1)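 Single intraperitoneal dose given in 0.1 or 0.2 mL of 30% v/v ethanol-water on day 1 after intraperitoneal inoculation of 10^6 P388 leukemia cells. ILS is the percent increase in lifespan of treated tumor-bearing animals at that optimal dose.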

P388 [3] = test: Cytotoxicity against P388 leukemia cell line; format: functional, cell-based; details: Mus musculus
Outline: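 P388 murine leukemia cells kept in log phase in RPMI 1640 with 10% fetal calf serum. Drug was present in 96-well microcultures for the whole 72 h growth period. Final cell density was read by a slightly modified MTT method. IC50 is the nominal concentration cutting density to 50% of controls, with eight control cultures per plate.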

P388 [4] = test: Optimal dose (i.p.) given after inoculation with wild type 10 E 6 P388/W leukemia cell lines, measured on day 1; format: functional, Mus musculus
Outline: as §1

P388 [5] = test: Increase in life span of the drug treated animals against P388 leukemia when treated at a optimal dose of 30 mg/kg; format: functional; details: Mus musculus
Outline: as §1

Nucleic Acid [6] = test: DNA crosslinking ability at a concentration of 0.2 uM determined after Agarose gel electrophoresis run for 24 hr; + indicates Significant crosslinking; format: functional
Nucleic Acid [7] = test: pBR322/DHFR26 DNA crosslinking ability at a concentration of 0.2 uM determined after Agarose gel electrophoresis run for 4 hr; + indicates Significant crosslinking; format: functional
[8] = Rate constant for alkylation of 4-(4-nitrobenzyl)pyridine; format: ADME
Nucleic Acid [9] = test: pBR322/DHFR26 DNA crosslinking ability at a concentration of 0.02 uM determined after Agarose gel electrophoresis run for 4 hr; + indicates Significant crosslinking; format: functional
[10] = Rate constant for hydrolysis in aqueous acetone.; format: ADME; design: scale not given here; details: buffer
P388 [11] = test: Increase in life span of the drug treated animals against P388 leukemia when treated at a optimal dose of 45 mg/kg; format: functional; details: Mus musculus
Outline: as §1

Nucleic Acid [12] = test: pBR322/DHFR26 DNA crosslinking ability at a concentration of 0.02 uM determined after Agarose gel electrophoresis run for 4 hr; +/- indicates Slight crosslinking; format: functional
P388 [13] = test: Increase in life span of the drug treated animals against P388 leukemia when treated at a optimal dose of 65 mg/kg; No activity at all doses; format: functional, organism-based; design: dose 65 mg/kg; details: Mus musculus
Outline: as §1

Nucleic Acid [14] = test: DNA crosslinking ability at a concentration of 0.2 uM determined after Agarose gel electrophoresis run for 24 hr; ++ indicates extensive crosslinking; format: functional
Nucleic Acid [15] = test: pBR322/DHFR26 DNA crosslinking ability at a concentration of 0.2 uM determined after Agarose gel electrophoresis run for 4 hr; ++ extensive Significant crosslinking; format: functional
P388 [16] = test: Increase in life span of the drug treated animals against P388 leukemia when treated at a optimal dose of 26 mg/kg; format: functional; details: Mus musculus
Outline: as §1

P388 [17] = test: Increase in life span of the drug treated animals against P388 leukemia when treated at a optimal dose of 65 mg/kg; format: functional; details: Mus musculus
Outline: as §1

P388 [18] = test: Increase in life span of the drug treated animals against P388 leukemia when treated at a optimal dose of 13.3 mg/kg; format: functional; details: Mus musculus
Outline: as §1

Structure (SMILES)	HF (UV4 (Cricetulus griseus))	Relative lipophilicity [1]	IC50 (CHO-AA8) [nM]	IC50 (P388 [3]) [nM]	OD (P388 [4]) [mg/kg]	other results
Cl.Cl.Cl.Cl.ClCCN(CCCl)c1ccc(OCCCNc2c3ccccc3nc3ccccc23)cc1	54	0.26	380	47	8.9	ILS at 8.9 mg/kg (P388 [2]): 27%
Cl.ClCCN(CCCl)c1ccc(OCCNc2c3ccccc3nc3ccccc23)cc1	54	-0.02	270	72	30	ILS at 30 mg/kg (P388 [5]): 42%
O=S(=O)(CCCCCNc1c2ccccc2nc2ccccc12)c1ccc(N(CCCl)CCCl)cc1	1	-0.38	–	750	–	–
ClCCN(CCCl)c1ccc(SCCCCCNc2c3ccccc3nc3ccccc23)cc1	19	1.76	–	380	–	–
ClCCN(CCCl)c1ccc(OCCCCCNc2c3ccccc3nc3ccccc23)cc1	46	1.18	–	50	–	DNA crosslinking (Nucleic Acid [6]): Significant crosslinking
ClCCN(CCCl)c1ccc(CCCCCCNc2c3ccccc3nc3ccccc23)cc1	36	2.29	–	136	–	DNA crosslinking (Nucleic Acid [7]): Significant crosslinking; DNA crosslinking (Nucleic Acid [6]): Significant crosslinking; KNBP [8]: 157000 s⁻¹; DNA crosslinking (Nucleic Acid [9]): Significant crosslinking; KH [10]: 33900 s⁻¹
Cl.Cl.Cl.Cl.ClCCN(CCCl)c1ccc(CCCCNc2c3ccccc3nc3ccccc23)cc1	36	1.21	440	86	45	DNA crosslinking (Nucleic Acid [7]): Significant crosslinking; DNA crosslinking (Nucleic Acid [6]): Significant crosslinking; KNBP [8]: 225000 s⁻¹; ILS at 45 mg/kg (P388 [11]): 52%; DNA crosslinking (Nucleic Acid [12]): +/-; KH [10]: 20600 s⁻¹
O=C(O)CCCc1ccc(N(CCCl)CCCl)cc1 [CHLORAMBUCIL]	58	–	–	7500	–	–
Cl.O=S(=O)(CCNc1c2ccccc2nc2ccccc12)c1ccc(N(CCCl)CCCl)cc1	3.3	-1.17	18300	2300	65	ILS (P388 [13]): No activity
Cl.Cl.Cl.Cl.ClCCN(CCCl)c1ccc(CCCCCNc2c3ccccc3nc3ccccc23)cc1	59	1.75	310	82	45	KNBP [8]: 144000 s⁻¹; ILS at 45 mg/kg (P388 [11]): 58%; DNA crosslinking (Nucleic Acid [9]): extensive crosslinking; DNA crosslinking (Nucleic Acid [14]): extensive crosslinking; DNA crosslinking (Nucleic Acid [15]): extensive crosslinking; KH [10]: 32000 s⁻¹
Cl.O=S(=O)(CCCCNc1c2ccccc2nc2ccccc12)c1ccc(N(CCCl)CCCl)cc1	1.4	-0.92	1700	1900	30	ILS (P388 [13]): No activity
ClCCN(CCCl)c1ccc(OCCCCNc2c3ccccc3nc3ccccc23)cc1	55	0.64	280	63	45	ILS at 45 mg/kg (P388 [11]): 47%
Cl.ClCCN(CCCl)c1ccc(SCCCCNc2c3ccccc3nc3ccccc23)cc1	21	1.22	1370	490	26	ILS at 26 mg/kg (P388 [16]): 48%
Cl.Cl.Cl.Cl.ClCCN(CCCl)c1ccc(CCCNc2c3ccccc3nc3ccccc23)cc1	43	0.67	310	61	45	DNA crosslinking (Nucleic Acid [7]): Significant crosslinking; DNA crosslinking (Nucleic Acid [6]): Significant crosslinking; KNBP [8]: 146000 s⁻¹; ILS at 45 mg/kg (P388 [11]): 25%; DNA crosslinking (Nucleic Acid [12]): +/-; KH [10]: 14500 s⁻¹
Cl.Cl.Cl.Cl.ClCCN(CCCl)c1ccc(SCCNc2c3ccccc3nc3ccccc23)cc1	24	0.42	1200	372	65	ILS at 65 mg/kg (P388 [17]): 37%
Cl.O=S(=O)(CCCNc1c2ccccc2nc2ccccc12)c1ccc(N(CCCl)CCCl)cc1	5.1	-1.14	9800	2600	45	ILS (P388 [13]): No activity
Cl.Cl.Cl.Cl.ClCCN(CCCl)c1ccc(SCCCNc2c3ccccc3nc3ccccc23)cc1	18	0.79	1100	360	13.3	ILS at 13.3 mg/kg (P388 [18]): 38%
